According to paper PMC4684772 (ACS chemical biology, 2015):
“Also recorded” adds a separate entry of the source.

Experiments:
CDK4 = conditions: cited from earlier work; for IC50: read-out: IC50 for CDK4 inhibition
[1] = tested on: LUSQ cell lines (H157, H2170, H520, H596); experiment: cell viability; format: cell-based; conditions: for sensitivity regarding viability: H157 and H520 cells, Fig. S4
Outline: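 Four LUSQ lines (H157, H2170, H520, H596) were exposed to the test compound for 72 hours and cell viability was measured. IC50 values for inhibition of viability were derived per line.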

CDK4/cyclin D1 = experiment: in vitro kinase assays for CDK4/cyclin D1 activity; format: biochemical; conditions: in vitro kinase assay CDK4/cyclin D1
H157 and H520 cells [2] = experiment: pSer473 AKT and pGSK3 Western blots; format: cell-based; conditions: 4 hours
H157 and H520 cells [3] = experiment: LC3 Western blots; format: cell-based; conditions: 48 hours
PIK3CD = experiment: in vitro kinase assay; format: biochemical; conditions: in vitro kinase assays
autophagic vesicles = experiment: quantitative analysis of autophagic vesicles by Cyto-ID; format: cell-based; conditions: 3 hour treatment
PIK3C3 = PIK3C3 (Homo sapiens, UniProt Q8NEB9); experiment: in vitro kinase assay; format: biochemical
PIK3C3, sequence (Q8NEB9 whole entry): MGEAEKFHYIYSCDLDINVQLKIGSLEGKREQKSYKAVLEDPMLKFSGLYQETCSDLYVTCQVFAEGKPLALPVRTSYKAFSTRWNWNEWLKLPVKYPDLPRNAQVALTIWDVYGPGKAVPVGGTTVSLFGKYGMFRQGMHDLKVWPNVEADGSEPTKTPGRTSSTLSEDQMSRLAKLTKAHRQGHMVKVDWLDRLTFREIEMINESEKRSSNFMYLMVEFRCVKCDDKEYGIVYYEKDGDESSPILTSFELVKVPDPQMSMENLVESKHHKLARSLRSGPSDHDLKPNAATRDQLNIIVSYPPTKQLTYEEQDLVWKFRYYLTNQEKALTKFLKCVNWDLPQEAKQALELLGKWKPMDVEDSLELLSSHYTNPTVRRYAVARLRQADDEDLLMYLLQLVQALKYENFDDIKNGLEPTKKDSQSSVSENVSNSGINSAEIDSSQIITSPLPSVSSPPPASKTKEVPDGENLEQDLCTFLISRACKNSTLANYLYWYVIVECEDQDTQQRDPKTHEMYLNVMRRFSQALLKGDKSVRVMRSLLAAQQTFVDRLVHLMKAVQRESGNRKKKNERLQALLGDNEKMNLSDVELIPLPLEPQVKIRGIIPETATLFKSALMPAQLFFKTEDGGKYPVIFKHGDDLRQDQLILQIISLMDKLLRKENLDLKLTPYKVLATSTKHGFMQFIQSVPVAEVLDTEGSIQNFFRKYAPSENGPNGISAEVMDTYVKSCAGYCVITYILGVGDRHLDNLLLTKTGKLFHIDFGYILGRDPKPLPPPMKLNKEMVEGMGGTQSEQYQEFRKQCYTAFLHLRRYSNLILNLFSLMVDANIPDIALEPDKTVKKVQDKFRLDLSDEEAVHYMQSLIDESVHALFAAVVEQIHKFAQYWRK

CDK9 = experiment: in vitro kinase assay; format: biochemical; conditions: in vitro kinase assays
H157 cells = experiment: Rb Ser780 phosphorylation immunoblot; format: cell-based; conditions: 1 µM and 5 µM, 4 and 24 hours
PIK3R4 = experiment: dose-dependent binding competition with soluble drug; conditions: Fig. S3C
CSNK2α2 = experiment: in vitro kinase assay; format: biochemical; conditions: in vitro kinase assays
AURKA = experiment: in vitro kinase assay; format: biochemical; conditions: in vitro kinase assays
GAK = experiment: dose-dependent binding competition with soluble drug; conditions: Fig. S3C
TNK1 = experiment: in vitro kinase assay; format: biochemical; conditions: in vitro kinase assays

## CCN1CCN(Cc2ccc(Nc3ncc(F)c(-c4cc(F)c5nc(C)n(C(C)C)c5c4)n3)nc2)CC1 [Abemaciclib, abemaciclib]
CDK4
  fold more potent for CDK4 than palbociclib and ribociclib: about 5 fold
[1]; LUSQ cell lines, Fig. S1
  effects on viability compared with palbociclib and ribociclib: stronger effects

## Nc1cc(C(F)(F)F)c(-c2cc(N3CCOCC3)nc(N3CCOCC3)n2)cn1 [BKM120]
[1]
  sensitivity regarding viability: relative insensitivity

## CC[C@H](Nc1ncnc2[nH]cnc12)c1nc2cccc(F)c2c(=O)n1-c1ccccc1 [CAL-101]
[1]
  sensitivity regarding viability: relative insensitivity

## CN(C)C(=O)c1cc2cnc(Nc3ccc(N4CCN(CCCN)CC4)cn3)nc2n1C1CCCC1 [c-ribociclib]
CDK4/cyclin D1
  CDK4 activity of coupleable analogues: conservation of their CDK4 activity

## CC(=O)c1c(C)c2cnc(Nc3ccc(N4CCNCC4)cn3)nc2n(C2CCCC2)c1=O [palbociclib]
CDK4
  IC50: […]
H157 and H520 cells [2]
  inhibition of phosphorylation of AKT S473 and its downstream target GSK3β: dose-dependently inhibits
H157 and H520 cells [3]
  lipidation of LC3 (LC3-II): increased
PIK3CD
  validation as target, PIK3CD: relatively weak; also recorded: new palbociclib targets
Autophagic vesicles
  number of autophagic vesicles: increased
[1]; LUSQ cell lines, 72 hours
  cellular activity compared with ribociclib: somewhat more active
PIK3C3
  IC50: 14.8 µM
CDK9
  validation as target, CDK9: new palbociclib targets
H157 cells
  inhibition of Rb phosphorylation at S780: effectively inhibited
PIK3R4
  interaction with PIK3R4: potent interactions
CSNK2α2
  validation as target, CSNK2α2: new palbociclib targets

## CN(C)C(=O)c1cc2cnc(Nc3ccc(N4CCNCC4)cn3)nc2n1C1CCCC1 [ribociclib]
CDK4
  IC50: […]
AURKA
  inhibition of AURKA: weakly inhibited
GAK
  interaction with GAK: potent interactions
TNK1
  validation as target, TNK1: potent
CDK9
  validation as target, CDK9: potent
H157 cells
  inhibition of Rb phosphorylation at S780: effectively inhibited
